Key:
[1] = Cytotoxicity in mock-infected human MT4 cells assessed as reduction in cell viability by MTT assay; type: cell-based
How it was run: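 Mock-infected MT-4 cells were run in parallel with the infected series: 6×10^5 cells/mL, serial fivefold compound dilutions, triplicate wells. MTT viability was read 5 days later at 540/690 nm from the median OD of three wells. CC₅₀ is the concentration cutting OD540 of mock-infected controls by 50%.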

[2] = system: Human immunodeficiency virus 1; assay: Antiviral activity against HIV1 3B infected in human MT4 cells assessed as inhibition of virus-induced cytopathogenicity by measuring virus-induced syncytium formation by MTT assay; type: functional, organism-based; settings: Human immunodeficiency virus 1, 3B
How it was run: (§1)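 MT-4 cells, exponentially growing, spun 5 min at 220 g and resuspended at 6×10^5 cells/mL. Infected with virus stock at 100-300 CCID₅₀ (HIV-1 IIIB or HIV-2 ROD). Serial fivefold compound dilutions were tested in triplicate wells. Viability was read by MTT after 5 days at 540 and 690 nm, using the median OD of three wells.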

[3] = system: Human immunodeficiency virus 2; assay: Antiviral activity against HIV2 ROD infected in human MT4 cells assessed as inhibition of virus-induced cytopathogenicity by measuring virus-induced syncytium formation by MTT assay; type: functional, organism-based; settings: Human immunodeficiency virus 2, ISOLATE ROD
How it was run: as §1, with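 “three wells. EC₅₀ was taken as 50% inhibition of virus-induced syncytium formation.” for “three wells.”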

[4] = system: Human immunodeficiency virus 1; assay: Antiviral activity against HIV1 RES056 expressing reverse transcriptase K103N/Y181C double mutant infected in human MT4 cells assessed as inhibition of virus-induced cytopathogenicity by measuring virus-induced syncytium formation by MTT assay; type: functional, organism-based; settings: Human immunodeficiency virus 1, RES056, MT4
How it was run: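 MT-4 cells (exponentially growing, spun 5 min at 220 g, resuspended at 6×10^5 cells/mL) infected with 100-300 CCID₅₀ virus; serial fivefold compound dilutions added at start, triplicate wells, mock-infected set in parallel. Viability read by MTT reduction at 540 and 690 nm after 5 days; median OD of three wells; EC₅₀ = concentration inhibiting virus-induced syncytium formation by 50%.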

[5] = Selectivity index, ratio of CC50 for mock-infected human MT4 cells to EC50 for antiviral activity against HIV1 3B infected in human MT4 cells; type: toxicity, cell-based; settings: mock-infected (CC50) and HIV1 3B infected (EC50)
How it was run: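 SI is CC₅₀/EC₅₀. Both values come from parallel MTT readings on mock-infected and HIV-1 IIIB-infected (100-300 CCID₅₀) MT-4 cells, in triplicate wells with serial fivefold dilutions, read after 5 days.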

[6] = target: Human immunodeficiency virus type 1 reverse transcriptase (Human immunodeficiency virus 1, UniProt Q72547); assay: Inhibition of recombinant wild type HIV1 reverse transcriptase p66/p51 assessed as reduction in biotin-dUTP incorporation incubated for 40 mins using poly(rA) template and oligo(dT)16 primer by picogreen dye based spectrofluorometry
[7] = system: Human immunodeficiency virus 1; assay: Potency index, ratio of EC50 for nevirapine to EC50 for test compound for antiviral activity against HIV1 3B infected in human MT4 cells by MTT assay; type: functional
[8] = target: Human immunodeficiency virus type 1 reverse transcriptase (Human immunodeficiency virus 1) (UniProt Q72547); assay: Potency index, ratio of IC50 for nevirapine to IC50 for test compound for inhibition of recombinant wild type HIV1 reverse transcriptase p66/p51 incubated for 40 mins using poly(rA) template and oligo(dT)16 primer by picogreen dye based spectrofluorometry

With `Cc1cc(C#N)cc(C)c1Oc1nc(Nc2ccc(C#N)cc2)nc(N)c1Br` [ETRAVIRINE] the CC50 [1] was greater than 4.59 µM.
Compound `O=C1Nc2ccc(Cl)cc2[C@@](C#CC2CC2)(C(F)(F)F)O1` [EFAVIRENZ] has a CC50 [1] greater than 6.34 µM.
`Cc1cc(Cl)cc(C)c1Oc1cnc([N+](=O)[O-])c(Nc2ccc(C#N)cc2)c1` gave an EC50 [2] of 1.41 µM, an EC50 [3] greater than 317 µM and an EC50 [4] greater than 317 µM. For the same compound, the CC50 [1] was greater than 317 µM and the selectivity ratio [5] was greater than 171.
In the case of `Cc1cc(C)c(Oc2cnc(N)c(Nc3ccc(C#N)cc3)c2)c(C)c1`, the EC50 [2] is reported as 0.14 µM, the EC50 [3] is reported as greater than 32.1 µM and the EC50 [4] is reported as greater than 32.1 µM. For the same compound, the CC50 [1] was 32.1 µM, the selectivity ratio [5] was 227 and the IC50 [6] was 0.09 µM.
Work on `Cc1cccc(C)c1Oc1cnc([N+](=O)[O-])c(Nc2ccc(C#N)cc2)c1` yielded an EC50 [2] of 2.03 µM, an EC50 [3] greater than 347 µM and an EC50 [4] greater than 347 µM. For the same compound, the CC50 [1] was greater than 347 µM and the selectivity ratio [5] was greater than 171.
With `Cc1cc(Br)c(Oc2cnc([N+](=O)[O-])c(Nc3ccc(C#N)cc3)c2)c(Br)c1` the EC50 [2] was 0.05 µM, the EC50 [3] was greater than 84.3 µM and the EC50 [4] was greater than 84.3 µM. For the same compound, the CC50 [1] was 84.3 µM, the selectivity ratio [5] was 1680 and the IC50 [6] was 0.28 µM.
`N#Cc1ccc(Nc2cc(Oc3c(Cl)cc(Cl)cc3Cl)cnc2N)cc1` showed an EC50 [2] of 0.26 µM, an EC50 [3] of no less than 57.7 µM and an EC50 [4] greater than 179 µM. It also gave a CC50 [1] of 179 µM, a selectivity ratio [5] of 680 and an IC50 [6] of 0.16 µM.
With `Cc1cc(C)c(Nc2cnc([N+](=O)[O-])c(Nc3ccc(C#N)cc3)c2)c(C)c1` the EC50 [2] was 0.04 µM, the EC50 [3] was greater than 168 µM and the EC50 [4] was greater than 168 µM. It also gave a CC50 [1] of 168 µM, a selectivity ratio [5] of 3960 and an IC50 [6] of 0.65 µM. For the same compound, the “Ratio EC50” value [7] was 6.
In the case of `Cc1cccc(C)c1Oc1cnc(N)c(Nc2ccc(C#N)cc2)c1`, the EC50 [2] is reported as 0.6 µM, the EC50 [3] is reported as greater than 378 µM and the EC50 [4] is reported as greater than 378 µM. For the same compound, the CC50 [1] was greater than 378 µM, the selectivity ratio [5] was greater than 628 and the IC50 [6] was 0.91 µM.
`Cc1cn([C@H]2C[C@H](N=[N+]=[N-])[C@@H](CO)O2)c(=O)[nH]c1=O` [ZIDOVUDINE] gave an EC50 [2] of 0.006 µM, a CC50 [1] greater than 7.48 µM and a selectivity ratio [5] greater than 1290.
With `Cc1cc(Br)cc(C)c1Oc1cnc([N+](=O)[O-])c(Nc2ccc(C#N)cc2)c1` the EC50 [2] was 4.41 µM, the EC50 [3] was greater than 285 µM and the EC50 [4] was greater than 285 µM. The CC50 [1] was greater than 285 µM and the selectivity ratio [5] was greater than 64.
Work on `N#Cc1ccc(Nc2cc(Oc3c(Br)cc(Br)cc3Br)cnc2[N+](=O)[O-])cc1` yielded an EC50 [2] of 0.79 µM, an EC50 [3] greater than 220 µM and an EC50 [4] greater than 220 µM. For the same compound, the CC50 [1] was greater than 220 µM and the selectivity ratio [5] was greater than 277.
In the case of `N#Cc1ccc(Nc2cc(Oc3c(Cl)cc(Cl)cc3Cl)cnc2[N+](=O)[O-])cc1`, the EC50 [2] is reported as 0.31 µM, the EC50 [3] is reported as greater than 287 µM and the EC50 [4] is reported as greater than 287 µM. For the same compound, the CC50 [1] was greater than 287 µM and the selectivity ratio [5] was greater than 924.
Work on `COc1cccc(OC)c1Oc1cnc([N+](=O)[O-])c(Nc2ccc(C#N)cc2)c1` yielded an EC50 [2] greater than 319 µM, an EC50 [3] greater than 319 µM and a CC50 [1] greater than 319 µM.
Compound `Cc1cc(C#N)cc(C)c1Oc1cnc(N)c(Nc2ccc(C#N)cc2)c1` has an EC50 [2] of 0.07 µM, an EC50 [3] greater than 39.5 µM and an EC50 [4] of no less than 11.5 µM. For the same compound, the CC50 [1] was 39.5 µM, the selectivity ratio [5] was 577 and the IC50 [6] was 0.17 µM.
Work on `N#Cc1ccc(Nc2cc(Oc3c(Br)cc(Br)cc3Br)cnc2N)cc1` yielded an EC50 [2] of 0.5 µM, an EC50 [3] greater than 27.7 µM and an EC50 [4] greater than 27.7 µM. The CC50 [1] was 27.7 µM, the selectivity ratio [5] was 55 and the IC50 [6] was 0.17 µM.
With `N#Cc1ccc(Nc2cc(Oc3c(F)cc(F)cc3F)cnc2[N+](=O)[O-])cc1` the EC50 [2] was 1.01 µM, the EC50 [3] was greater than 324 µM and the EC50 [4] was greater than 324 µM. For the same compound, the CC50 [1] was greater than 324 µM and the selectivity ratio [5] was greater than 320.
`Cc1cc(C)c(Oc2cnc([N+](=O)[O-])c(Nc3ccc(C#N)cc3)c2)c(C)c1` showed an EC50 [2] of 0.29 µM, an EC50 [3] greater than 334 µM and an EC50 [4] greater than 334 µM. It also gave a CC50 [1] greater than 334 µM and a selectivity ratio [5] greater than 1160.
Work on `Cc1cc(Br)cc(C)c1Oc1cnc(N)c(Nc2ccc(C#N)cc2)c1` yielded an EC50 [2] of 0.84 µM, an EC50 [3] greater than 26.7 µM and an EC50 [4] greater than 26.7 µM. It also gave a CC50 [1] of 26.7 µM, a selectivity ratio [5] of 32 and an IC50 [6] of 0.26 µM.
Work on `Cc1cc(Br)c(Oc2cnc(N)c(Nc3ccc(C#N)cc3)c2)c(Br)c1` yielded an EC50 [2] of 0.07 µM, an EC50 [3] greater than 264 µM and an EC50 [4] greater than 264 µM. For the same compound, the CC50 [1] was greater than 264 µM, the selectivity ratio [5] was greater than 3800 and the IC50 [6] was 0.05 µM. It also gave a Ratio IC50 [8] of 45.
`Cc1cc(C#N)cc(C)c1Oc1cnc([N+](=O)[O-])c(Nc2ccc(C#N)cc2)c1` showed an EC50 [2] of 4.12 µM, an EC50 [3] greater than 324 µM and an EC50 [4] greater than 324 µM. For the same compound, the CC50 [1] was greater than 324 µM and the selectivity ratio [5] was greater than 79.
With `Cc1cc(Cl)cc(C)c1Oc1cnc(N)c(Nc2ccc(C#N)cc2)c1` the EC50 [2] was 0.37 µM, the EC50 [3] was greater than 35.1 µM and the EC50 [4] was greater than 35.1 µM. For the same compound, the CC50 [1] was 35.1 µM, the selectivity ratio [5] was 95 and the IC50 [6] was 0.31 µM.
`Cc1ccnc2c1NC(=O)c1cccnc1N2C1CC1` [NEVIRAPINE] gave an EC50 [4] greater than 15 µM and a CC50 [1] greater than 15 µM.
Work on `Cc1cccc(C)c1Nc1cnc([N+](=O)[O-])c(Nc2ccc(C#N)cc2)c1` yielded an EC50 [2] of 1.06 µM, an EC50 [3] greater than 6.27 µM and an EC50 [4] greater than 6.27 µM. For the same compound, the CC50 [1] was 6.27 µM and the selectivity ratio [5] was 6.
`COc1cccc(OC)c1Oc1cnc(N)c(Nc2ccc(C#N)cc2)c1` gave an EC50 [2] of 35.7 µM, an EC50 [3] greater than 345 µM and an EC50 [4] greater than 345 µM. For the same compound, the CC50 [1] was greater than 345 µM, the selectivity ratio [5] was greater than 10 and the IC50 [6] was 146 µM.
